# Values joined by “and” are separate entries in the source; they are usually repeats but may differ in a detail not shown here. Identical values can stand only once.
# System: Fibroblast
# Assay: Multiplex assay against human fibroblast
# Assay type: toxicity, cell-based
# Method in brief: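 Cells were classed with CellPathfinder machine-learning gating, first as Hoechst high-intensity objects or normal cells, then (normal cells) as healthy, pyknosed or fragmented nuclei, and finally (pyknosed cells) as mitotic or apoptotic. Staining of live cells at seeding used Hoechst33342, BioTracker Green Microtubule Cytoskeleton Dye, MitoTracker Red and Annexin V Alexa Fluor 680, with imaging on a CQ1 microscope at 37°C and 5% CO2 after compound addition. Tubulin, mitochondrial-mass and membrane-permeability phenotypes are per cents of healthy-nucleus cells.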
# [1] = 12 h, 1 µM, compound concentration 1 uM
# [2] = 12 h, 10 µM, compound concentration 10 uM
# [3] = 24 h, 1 µM, compound concentration 1 uM
# [4] = 24 h, 10 µM, compound concentration 10 uM
# [5] = 48 h, 1 µM, compound concentration 1 uM
# [6] = 48 h, 10 µM, compound concentration 10 uM
compound,measurement,setting,value
Cc1cc(O)c(-c2ccc([C@@H](C)CN(C)C)cc2)c2c1[nH]c(=O)c1sccc12,Population Healthy Nuclei (%),[1],67% and 56% and 55.08% and 75.51%
same,Population Hoechst High Intensity Objects (%),[1],7% and 2% and 0%
same,Population Membrane Permeable-Phenotype (%),[1],1% and 4% and 5.83% and 9.91%
same,Population Mitochondria Different-Phenotype (%),[1],17% and 12% and 18.45% and 20.72%
same,Population Mitotic Cells (%),[1],72.41% [middle of 4 runs]
same,Population Normal (%),[1],92% and 97% and 100%
same,Population Pyknosed Nuclei (%),[1],20% and 21% and 33.16% and 19.73%
same,Population Tubulin-Different-Phenotype (%),[1],44% and 52% and 26.21% and 40.54%
same,Total Cell Count,[1],145 and 115 and 187 and 147
same,Population Apoptotic (%),[2],69% [middle of 4 runs]
same,Population Healthy Nuclei (%),[2],63% and 55% and 58.38% and 64.17%
same,Population Hoechst High Intensity Objects (%),[2],6% and 5% and 0%
same,Population Membrane Permeable-Phenotype (%),[2],8.7% [middle of 4 runs]
same,Population Mitochondria Different-Phenotype (%),[2],40% [middle of 4 runs]
same,Population Mitotic Cells (%),[2],30% and 75.86% and 55.84%
same,Population Normal (%),[2],93% and 94% and 100%
same,Population Pyknosed Nuclei (%),[2],29.44% [middle of 4 runs]
same,Population Tubulin-Different-Phenotype (%),[2],90% and 80% and 81.74% and 85.06%
same,Total Cell Count,[2],146 and 137 and 197 and 240
same,Population Healthy Nuclei (%),[3],66% and 54% and 64.88% and 75%
same,Population Hoechst High Intensity Objects (%),[3],7% and 9% and 0%
same,Population Membrane Permeable-Phenotype (%),[3],0% and 1% and 5.5% and 9.26%
same,Population Mitochondria Different-Phenotype (%),[3],21.1% [middle of 4 runs]
same,Population Mitotic Cells (%),[3],54% and 47% and 85.37% and 84.62%
same,Population Normal (%),[3],92% and 90% and 100%
same,Population Pyknosed Nuclei (%),[3],21% and 16% and 24.4% and 18.06%
same,Population Tubulin-Different-Phenotype (%),[3],73% and 56% and 47.71% and 50.93%
same,Total Cell Count,[3],119 and 111 and 168 and 144
same,Population Apoptotic (%),[4],57% [middle of 4 runs]
same,Population Healthy Nuclei (%),[4],65% and 51% and 52.84% and 54.55%
same,Population Hoechst High Intensity Objects (%),[4],3% and 8% and 0%
same,Population Membrane Permeable-Phenotype (%),[4],0% and 3% and 6.45% and 8.77%
same,Population Mitochondria Different-Phenotype (%),[4],42% and 34% and 53.76% and 42.11%
same,Population Mitotic Cells (%),[4],43.68% [middle of 4 runs]
same,Population Normal (%),[4],96% and 91% and 100%
same,Population Pyknosed Nuclei (%),[4],34.66% [middle of 4 runs]
same,Population Tubulin-Different-Phenotype (%),[4],87% and 81% and 80.65% and 92.11%
same,Total Cell Count,[4],122 and 124 and 176 and 209
same,Population Apoptotic (%),[5],57% [middle of 4 runs]
same,Population Healthy Nuclei (%),[5],55% and 48% and 49.14% and 75.38%
same,Population Hoechst High Intensity Objects (%),[5],7% and 9% and 0%
same,Population Mitochondria Different-Phenotype (%),[5],20% [middle of 4 runs]
same,Population Mitotic Cells (%),[5],52% [middle of 4 runs]
same,Population Normal (%),[5],92% and 90% and 100%
same,Population Pyknosed Nuclei (%),[5],24% and 20% and 28.57% and 19.23%
same,Population Tubulin-Different-Phenotype (%),[5],70% and 62% and 43.02% and 59.18%
same,Total Cell Count,[5],118 and 103 and 175 and 130
same,Population Apoptotic (%),[6],70% and 71% and 49.33% and 79.12%
same,Population Healthy Nuclei (%),[6],53% and 43% and 45.16% and 48.13%
same,Population Hoechst High Intensity Objects (%),[6],10% and 7% and 0%
same,Population Membrane Permeable-Phenotype (%),[6],0% and 8.33% and 20%
same,Population Mitochondria Different-Phenotype (%),[6],53% and 30% and 44.05%
same,Population Mitotic Cells (%),[6],29% [middle of 4 runs]
same,Population Normal (%),[6],89% and 92% and 100%
same,Population Tubulin-Different-Phenotype (%),[6],89% and 85% and 58.33% and 77.78%
same,Total Cell Count,[6],117 and 136 and 186 and 187
CC/C(=C(\c1ccc(O)cc1)c1ccc(OCCN(C)C)cc1)c1ccccc1 [AFIMOXIFENE],Population Apoptotic (%),[1],6.78% and 3.57%
same,Population Fragmented Nuclei (%),[1],14.83% and 6.12%
same,Population Healthy Nuclei (%),[1],56.94% and 79.59%
same,Population Hoechst High Intensity Objects (%),[1],0%
same,Population Membrane Permeable-Phenotype (%),[1],2.52% and 2.56%
same,Population Mitochondria Different-Phenotype (%),[1],7.56% and 8.97%
same,Population Mitotic Cells (%),[1],93.22% and 96.43%
same,Population Normal (%),[1],100%
same,Population Pyknosed Nuclei (%),[1],28.23% and 14.29%
same,Population Tubulin-Different-Phenotype (%),[1],14.29% and 22.44%
same,Total Cell Count,[1],209 and 196
same,Population Fragmented Nuclei (%),[2],14.55% and 7.74%
same,Population Healthy Nuclei (%),[2],54.55% and 72.76%
same,Population Hoechst High Intensity Objects (%),[2],0%
same,Population Membrane Permeable-Phenotype (%),[2],3.33% and 2.55%
same,Population Mitochondria Different-Phenotype (%),[2],25.56% and 23.83%
same,Population Mitotic Cells (%),[2],94.12% and 80.95%
same,Population Normal (%),[2],100%
same,Population Pyknosed Nuclei (%),[2],30.91% and 19.5%
same,Population Tubulin-Different-Phenotype (%),[2],54.44% and 66.38%
same,Total Cell Count,[2],165 and 323
same,Population Apoptotic (%),[3],8.77% and 18.75%
same,Population Fragmented Nuclei (%),[3],10.78% and 8.21%
same,Population Healthy Nuclei (%),[3],64.66% and 83.59%
same,Population Hoechst High Intensity Objects (%),[3],0%
same,Population Membrane Permeable-Phenotype (%),[3],4% and 2.45%
same,Population Mitochondria Different-Phenotype (%),[3],6.67% and 9.82%
same,Population Mitotic Cells (%),[3],91.23% and 81.25%
same,Population Normal (%),[3],100%
same,Population Pyknosed Nuclei (%),[3],24.57% and 8.21%
same,Population Tubulin-Different-Phenotype (%),[3],18% and 23.31%
same,Total Cell Count,[3],232 and 195
same,Population Apoptotic (%),[4],17.65% and 48.31%
same,Population Fragmented Nuclei (%),[4],12.57%
same,Population Healthy Nuclei (%),[4],50.27% and 67.6%
same,Population Hoechst High Intensity Objects (%),[4],0%
same,Population Membrane Permeable-Phenotype (%),[4],3.26% and 2.76%
same,Population Mitochondria Different-Phenotype (%),[4],29.35% and 27.19%
same,Population Mitotic Cells (%),[4],82.35% and 51.69%
same,Population Normal (%),[4],100%
same,Population Pyknosed Nuclei (%),[4],37.16% and 27.73%
same,Population Tubulin-Different-Phenotype (%),[4],70.65% and 79.72%
same,Total Cell Count,[4],183 and 321
same,Population Fragmented Nuclei (%),[5],9.52% and 11.27%
same,Population Healthy Nuclei (%),[5],83.67% and 81.69%
same,Population Hoechst High Intensity Objects (%),[5],0%
same,Population Membrane Permeable-Phenotype (%),[5],1.22% and 2.3%
same,Population Mitochondria Different-Phenotype (%),[5],9.35% and 5.17%
same,Population Mitotic Cells (%),[5],95% and 73.33%
same,Population Normal (%),[5],100%
same,Population Pyknosed Nuclei (%),[5],6.8% and 7.04%
same,Population Tubulin-Different-Phenotype (%),[5],8.94% and 25.86%
same,Total Cell Count,[5],294 and 213
same,Population Apoptotic (%),[6],28.57% and 43.14%
same,Population Healthy Nuclei (%),[6],71.37% and 80.49%
same,Population Hoechst High Intensity Objects (%),[6],0%
same,Population Membrane Permeable-Phenotype (%),[6],4.71%
same,Population Mitochondria Different-Phenotype (%),[6],13.37% and 7.41%
same,Population Mitotic Cells (%),[6],71.43% and 56.86%
same,Population Normal (%),[6],100%
same,Population Pyknosed Nuclei (%),[6],8.71% and 13.82%
same,Population Tubulin-Different-Phenotype (%),[6],49.42% and 76.77%
same,Total Cell Count,[6],241 and 369
